Screening results as filed in PubChem BioAssay.
CHRM5 agonist = CHRM5 agonism in calcium assay; AID 624037; 0.19% of 360,000 active; activation, % at 3 µM; CHO-K1 hM5 cells, Fluo-8 calcium fluorescence; 0% DMSO wells, 100% maximal acetylcholine response;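 active means activation above the run's mean over test compounds plus 3 SD, cut at about 23% in these data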;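 further: signal is peak over basal fluorescence ratio across the kinetic read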
M5 PAM = positive allosteric modulators of human muscarinic M5 receptor | CHO-K1 hM5, Fluo-8 calcium, ACh EC20 PAM; 0% = ACh EC20, 100% = ACh EC100 | activation, % at 3 µM | 0.3% of 360,000 active | AID 624038 | P08912;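 active means activation above the run cutoff, the mean activation of all test compounds plus 3 SD, cut at about 18% in these data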
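Probe or stimulus: acetylcholine, EC20 level; Assay system: human M5 receptor in CHO-K1 cells; Schedule: compound preincubation 140 s before EC20 acetylcholine addition; Technique: intracellular calcium via Fluo-8 fluorescence; Dosing: single-point, 3 µM nominal; Read-out basis: percent activation from peak-over-basal fluorescence ratio, scaled EC20-to-EC100 acetylcholine; Repeats: one well per compound, no replicates.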
M4 PAM = positive allosteric modulators of human muscarinic M4 receptor. AID 624126. P08173. 0.4% of 360,000 active. activation, % at 3 µM. CHO-K1 hM4/Gqi5, Fluo-8 calcium fluorescence, ACh EC20; 0% = ACh EC20, 100% = maximal ACh;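 active means activation above its plate's cutoff, the mean activation of sample wells plus 3 SD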
Target sequence (P08173 whole entry, looked up): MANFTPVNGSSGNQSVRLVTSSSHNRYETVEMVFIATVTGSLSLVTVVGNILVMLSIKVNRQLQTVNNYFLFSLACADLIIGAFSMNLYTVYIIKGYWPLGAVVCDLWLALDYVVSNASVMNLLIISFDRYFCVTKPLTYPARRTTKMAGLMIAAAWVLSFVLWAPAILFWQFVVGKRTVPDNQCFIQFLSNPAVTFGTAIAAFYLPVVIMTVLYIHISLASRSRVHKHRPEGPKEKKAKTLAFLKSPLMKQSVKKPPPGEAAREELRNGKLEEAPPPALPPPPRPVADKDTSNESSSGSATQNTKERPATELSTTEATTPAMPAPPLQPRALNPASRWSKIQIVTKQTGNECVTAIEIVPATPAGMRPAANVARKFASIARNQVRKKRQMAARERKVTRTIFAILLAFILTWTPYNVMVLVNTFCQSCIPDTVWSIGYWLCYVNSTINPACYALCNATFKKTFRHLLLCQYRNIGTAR
M4 antag = blocks acetylcholine activation of human M4 receptor; CHO-hM4 cells, ACh EC80, Fluo-8 calcium fluorescence; P08173; inhibition, % at 3 µM; AID 624125; 0.73% of 360,000 active;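 active means inhibition above its plate's cutoff, the mean inhibition of sample wells plus 3 SD, cut at about 27% in these data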;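 further: 0% = acetylcholine EC80 with DMSO and 100% = DMSO without agonist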
CHRM4 agonist = agonists of human muscarinic M4 receptor (CHRM4). 0.14% of 360,000 active. activation, % at 3 µM. CHO-K1 hM4/Gqi5, Fluo-8 calcium fluorescence; vehicle 0%, full acetylcholine response 100%;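 active means activation above the run mean over all test wells plus 3 SD, cut at about 32% in these data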;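 further: peak over basal fluorescence ratio per well then scaled between controls; 0% = DMSO wells and 100% = acetylcholine at EC100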
CHRM5 antagonist = CHRM5 antagonism in calcium assay; P08912; CHO-hM5 cells, Fluo-8 calcium fluorescence, ACh EC80; inhibition, % at 3 µM; 0.59% of 360,000 active;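 active means inhibition above a per-plate cutoff, the mean of that plate's test compounds plus 3 SD, cut at about 27% in these data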;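 further: 0% = acetylcholine EC80 with DMSO and 100% = DMSO without agonist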
* hit, by the source's call. A selection: hits, their analogues and other compounds. The true share with any hit is near 1.8%.

SMILES	CHRM5 agonist	M5 PAM	M4 PAM	M4 antag	CHRM4 agonist	CHRM5 antagonist
Cc1cccc(OCc2nc(C#N)c(N3CC(C)CC(C)C3)o2)c1 (stereo not given)	-1	-10	-4	-11	-1	5
CCC(C)N(CCNC(=O)CC1Oc2ccccc2NC1=O)C1CCCCC1 (stereo not given)	-6	-10	-14	45*	0	9
Cc1ccccc1S(=O)(=O)Cc1ccc(C(=O)N2CCN(c3cccc(C)c3C)CC2)o1	2	-18	-17	34*	15	20
Cc1ccc(/C=N/N2CCN(Cc3ccccc3)CC2)o1	-5	-3	1	9	1	5
CCc1ccc(OCC(=O)Nc2ccncc2)cc1	5	-16	-9	4	8	14
CN(C)c1ccc(C2N3CC4(C)CN2CC(C)(C3)C4O)cc1 (stereo not given)	-1	1	11	-29	1	-10
CCOC(=O)C1CCCN(CC(=O)c2ccc(F)cc2)C1 (stereo not given)	27*	-22	-12	2	15	18
CCn1c(C)nc2cc(S(N)(=O)=O)ccc21	0	-2	-1	-5	1	-9
CC1=NN(C(=S)Nc2ccccc2)C(C)(C)C1	-3	19*	2	2	0	10
CN(C)c1ccc(/C=C/C(=O)c2ccc3c(c2)OCO3)cc1	76*	-37	-21	27*	121*	26
Cc1ccccc1C(=O)NC1CCN(Cc2nnnn2C2CCCC2)CC1	-1	32*	5	-7	0	27
Cc1ccc(-c2nn3nnnc3c3ccccc23)cc1C	-2	10	39*	11	1	7
COc1ccc(CN(C)Cc2c(O)ccc3cc(Br)ccc23)cc1OC	1	23*	4	-24	5	-10
Cc1ccc(S(=O)(=O)Nc2ccc3nc(C)sc3c2)cc1	5	-19	-2	13	9	30*
CCC1CCCCN1CCNS(=O)(=O)c1ccc2c(c1)oc(=O)n2C (stereo not given)	-1	-1	-14	29*	0	0
O=C(c1cc(S(=O)(=O)N2CCOCC2)ccc1F)N1CCc2ccccc21	0	1	-1	-10	5	4
CC1(C)Cc2c(ccc3ccccc23)C(c2cc3ccccc3oc2=O)=N1	27*	13	6	0	-3	14
Cc1ccc(C(=O)O)cc1S(=O)(=O)Nc1ccccc1C(=O)NC1CC1	0	-2	5	-6	1	-3
c1cc(SC2CCCCC2)cc(-c2nc3cnccn3c2NC2CCCCC2)c1	6	7	0	9	2	8
CCCCNc1nnc(CCn2nc(C)c(Br)c2C)s1	-2	6	17	-6	0	5
CCOc1ccc(/C=C/C(=O)Nc2ccccc2C(F)(F)F)cc1	-6	3	16	-9	2	-14
CC[C@H](C)[C@H](NC(N)=O)C(=O)Nc1ccc(S(=O)(=O)NC(C)C)cc1	-5	6	-5	30*	1	-1
Cc1cccc(CN2CCN(C3CN(Cc4cn(Cc5cccc(Cl)c5)nn4)S(=O)(=O)C3)CC2)c1 (stereo not given)	-2	-5	-3	0	1	5
C[C@@H]1CCCCO[C@@H](CN(C)S(=O)(=O)c2ccc(Cl)cc2)[C@@H](C)CN([C@H](C)CO)C(=O)c2cc(N(C)C)ccc2O1	-1	5	18*	-22	0	1
C=CC[n+]1c(/C=C2\C=Cc3cc(C)ccc3N2CC)ccc2ccccc21	5	-15	-21	33*	12	37*
SMILES	CHRM5 agonist	M5 PAM	M4 PAM	M4 antag	CHRM4 agonist	CHRM5 antagonist
COc1ccc(OC)c(/C=C/C(=O)OCC(=O)N2CCN(S(=O)(=O)c3ccc(C)cc3C)CC2)c1	-3	-5	-2	-22	1	0
O=[N+]([O-])c1ccc(O)c(/C=N/Nc2nn[nH]n2)c1	0	1	24*	-5	4	-3
CCCN1C(=O)/C(=C/c2ccc(OCC(=O)OCC)cc2)NC1=S	7	-8	-9	-2	17	12
N#Cc1ccc(CN2CCN(C(=O)CN3C(=O)NC4(CCCC4)C3=O)CC2)cc1	4	-2	5	-10	1	2
N/C(=N\c1nc(CSc2ccc(Cl)cc2)cc(=O)[nH]1)Nc1ccccc1C(F)(F)F	3	-1	2	-1	1	8
CS(=O)(=O)c1sc(C#N)c2c1C(=O)CC(c1ccccc1)C2 (stereo not given)	-19	-20	-15	76*	8	31*
CCN1CCN(c2ccc(NC(=O)COc3ccccc3Cl)cc2)CC1	-8	-7	-9	10	1	0
Nc1ccc2c(c1)C1(CCC2)NC(=O)NC1=O (stereo not given)	0	3	6	-22	2	-2
O=C(NCc1cccc(F)c1)c1cccc2c1C(=O)c1ccc(N3CCC(Cc4ccccc4)CC3)cc1S2(=O)=O	14	-6	-2	2	12	28*
COC(=O)CNC(=O)CNC(=O)Nc1ccccc1	-3	9	3	6	-1	2
Cc1ccc(N(Cc2cc3cccc(C)c3[nH]c2=O)S(=O)(=O)c2ccccc2)c(C)c1	-6	-12	-5	9	8	28*
CCC1(c2ccc(F)cc2)NC(=O)N(CC(=O)Nc2ccc(N3CCCCC3)cc2)C1=O (stereo not given)	27*	6	-3	2	21	5
O=C(c1ccc2c(c1)OCO2)C1CCCN(Cc2ccccc2OC(F)F)C1 (stereo not given)	-8	-14	-15	40*	2	27
O=C(NCC1CCCO1)c1ccc(Oc2ccc([N+](=O)[O-])cc2)cc1 (stereo not given)	0	-9	-10	9	10	1
CCN1CCN(CCn2c(=S)[nH]c3ccccc3c2=O)CC1	-12	-25	-17	23	0	73*
Cc1ccc(S(=O)(=O)NCCC(=O)N2CCC(C(N)=O)CC2)cc1C	-2	2	26*	-24	0	-5
Cc1nnsc1C(=O)NC1CCCc2c1cnn2-c1ccc(C(C)(C)C)cc1 (stereo not given)	-2	-13	-5	10	13	28*
COc1ccc(-c2csc(NC(C)=O)n2)cc1OC	-2	-2	2	-1	1	3
CC(Oc1ccc(F)cc1)c1ccnc2nc(/N=C/N(C)C)nn12 (stereo not given)	-2	-4	3	-3	1	-3
